Data taken from ChEMBL document CHEMBL1149162 (J Med Chem, 2004).

Legend:
[1] = biological target: T1, D(4) dopamine receptor (Homo sapiens, UniProt P21917); assay: Effective concentration against human Dopamine receptor D4
T1 sequence (P21917 whole entry): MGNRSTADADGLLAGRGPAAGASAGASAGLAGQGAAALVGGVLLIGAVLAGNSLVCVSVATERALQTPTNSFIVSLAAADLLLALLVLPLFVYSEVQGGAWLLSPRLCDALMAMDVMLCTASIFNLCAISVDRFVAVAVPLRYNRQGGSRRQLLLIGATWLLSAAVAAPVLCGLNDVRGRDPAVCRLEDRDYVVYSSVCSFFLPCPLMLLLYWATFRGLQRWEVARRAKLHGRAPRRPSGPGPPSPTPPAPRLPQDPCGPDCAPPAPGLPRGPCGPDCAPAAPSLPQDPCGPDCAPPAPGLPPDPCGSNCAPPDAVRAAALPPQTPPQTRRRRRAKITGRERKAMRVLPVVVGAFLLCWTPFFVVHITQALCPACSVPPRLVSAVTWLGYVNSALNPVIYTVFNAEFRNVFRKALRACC

[2] = biological target: T1, D(4) dopamine receptor; assay: Binding affinity against human Dopamine receptor D4 by [3H]-spiperone displacement.
[3] = biological target: T1, D(4) dopamine receptor; assay: D4 efficacy was measured using recombinant human Dopamine receptor D4 expressed in HEK293 cells; assay type: cell-based
Method in brief: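 Human D4.4 co-expressed with Gαq05 in HEK293 cells, seeded at 20 000 cells/well and cultured 2 days. Loaded 1 h at room temperature with 4 μM Fluo-4 and 0.04% Pluronic F-127 in DPBS, then washed. Compound added on FLIPR and calcium fluorescence read for 3 min. EC50 is the concentration giving 50% signal; efficacy is % activation relative to 10 μM dopamine; n ≥ 3.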

[4] = biological target: T2, D(4) dopamine receptor (Homo sapiens) (UniProt P21917); assay: D4 efficacy against human Dopamine receptor D4 expressed in HEK293 cells; assay type: functional, cell-based
T2 sequence (whole entry): T1 sequence (P21917 whole entry)

[5] = biological target: D(2) dopamine receptor (Homo sapiens, UniProt P14416); assay: Binding affinity against human Dopamine receptor D2 using [3H]spiperone as radioligand
[6] = biological target: T2, D(4) dopamine receptor (Homo sapiens); assay: D4 efficacy was measured using recombinant human D4 receptor expressed in HEK293 cells; assay type: functional, cell-based
Method in brief: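 Human D4.4 coexpressed with Gαq05 in HEK293 cells, plated 20 000 cells/well and cultured 2 days. Cells loaded 1 h at room temperature with 4 μM Fluo-4 plus 0.04% Pluronic F-127 in DPBS, washed four times. Compound added on FLIPR and calcium fluorescence recorded for 3 min. Data normalized to 10 μM dopamine response. EC50 is concentration giving 50% signal. n ≥ 3, ±SEM.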

Sequence of D(2) dopamine receptor (P14416 whole entry): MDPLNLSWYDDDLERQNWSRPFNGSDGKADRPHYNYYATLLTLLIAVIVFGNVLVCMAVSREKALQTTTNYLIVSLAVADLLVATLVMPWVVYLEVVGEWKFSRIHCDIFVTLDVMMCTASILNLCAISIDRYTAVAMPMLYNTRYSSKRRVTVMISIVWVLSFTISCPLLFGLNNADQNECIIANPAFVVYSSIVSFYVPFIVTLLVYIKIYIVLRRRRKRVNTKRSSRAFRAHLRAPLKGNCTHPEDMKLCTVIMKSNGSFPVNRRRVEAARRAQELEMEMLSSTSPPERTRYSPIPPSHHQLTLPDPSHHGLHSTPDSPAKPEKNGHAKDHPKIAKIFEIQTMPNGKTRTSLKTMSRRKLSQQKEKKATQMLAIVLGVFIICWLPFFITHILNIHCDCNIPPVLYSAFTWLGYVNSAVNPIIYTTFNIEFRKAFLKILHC

Row | EC50 [1] [nM] | EC50 [3] [nM] | SMILES | Ki [2] [nM] | Efficacy [4] [%] | Ki [5] [nM] | Efficacy [6] [%]
1 | 5.6 | – | COc1ccccc1N1CCN(Cc2nc3ccccc3[nH]2)CC1 | 4.3 | – | – | –
2 | – | 12.4 | c1ccc(N2CCN(Cc3nc4ccccc4[nH]3)CC2)nc1 [ABT-724] | 167 | – | – | –
3 | – | – | COc1ccc(N2CCN(Cc3nc4ccccc4[nH]3)CC2)cc1 | 20.4 | 4.8 | – | –
4 | – | – | Fc1ccc(N2CCN(Cc3nc4ccccc4[nH]3)CC2)cc1 | 79.6 | 9.9 | – | –
5 | – | – | Clc1cccc(N2CCN(Cc3nc4ccccc4[nH]3)CC2)c1 | 9.6 | – | > 10000 | 3.8
6 | 154 | – | Clc1ccc(N2CCN(Cc3cc4ccccn4n3)CC2)cc1 | 2.7 | – | 1310 | –
7 | 10.1 | – | c1ccc(N2CCN(Cc3nc4ccccc4[nH]3)CC2)cc1 | 52 | 37.5 | – | –
8 | – | – | Clc1ccc(N2CCN(Cc3nc4ccccc4[nH]3)CC2)cc1 | 14.8 | 4.7 | > 10000 | –
9 | 1 | – | Clc1ccccc1N1CCN(Cc2nc3ccccc3[nH]2)CC1 | 8.5 | – | – | –
10 | – | – | c1cncc(N2CCN(Cc3nc4ccccc4[nH]3)CC2)c1 | 376 | 24.9 | – | –
11 | – | – | COc1cccc(N2CCN(Cc3nc4ccccc4[nH]3)CC2)c1 | 26.5 | 5 | – | –
12 | – | – | c1ccc2[nH]c(CN3CCN(c4ccncc4)CC3)nc2c1 | > 10000 | 4.8 | – | –

Row | SMILES | EC50 [1] [nM] | EC50 [3] [nM] | Ki [2] [nM] | Efficacy [4] [%] | Ki [5] [nM] | Efficacy [6] [%]
13 | Clc1ccccc1N1CCN(Cc2nc3ccc[nH]c-3n2)CC1 | 10000 | – | 719 | – | > 10000 | –
